The results in this text go back to ChEMBL document CHEMBL5653631, “A Potent and Selective ULK1 Inhibitor Suppresses Autophagy and Sensitizes Cancer Cells to Nutrient Stress” (iScience, 2018).

For experiment [1], the target named is cAMP-dependent protein kinase catalytic subunit beta (Homo sapiens) (UniProt P22694). In words: Inhibition of human recombinant PKACbeta at 40 nM in presence of ATP by radiometric assay relative to control.
For experiment [2], the target named is Serine/threonine-protein kinase PAK 5 (Homo sapiens) (UniProt Q9P286). In words: Inhibition of human recombinant PAK5 at 40 nM related to control ULK1.
Experiment [3] deals with T1, MAPK/MAK/MRK overlapping kinase (Homo sapiens) (UniProt Q9UQ07).
T1 sequence (whole entry): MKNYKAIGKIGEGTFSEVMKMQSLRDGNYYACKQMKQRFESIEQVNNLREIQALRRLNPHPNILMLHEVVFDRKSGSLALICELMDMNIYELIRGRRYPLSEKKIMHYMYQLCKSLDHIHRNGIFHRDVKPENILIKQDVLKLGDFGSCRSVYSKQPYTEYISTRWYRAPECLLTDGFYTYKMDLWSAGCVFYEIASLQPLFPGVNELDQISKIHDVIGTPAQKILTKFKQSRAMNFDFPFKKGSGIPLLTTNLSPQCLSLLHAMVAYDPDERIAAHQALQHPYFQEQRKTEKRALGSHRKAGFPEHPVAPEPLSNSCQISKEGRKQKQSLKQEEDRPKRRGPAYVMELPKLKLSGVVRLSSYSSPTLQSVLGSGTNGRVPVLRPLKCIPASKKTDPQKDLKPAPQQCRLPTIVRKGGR
In words: Inhibition of human recombinant MOK at 40 nM in presence of ATP by radiometric assay relative to control.

The target in experiment [4] is PAS domain-containing serine/threonine-protein kinase (Homo sapiens) (UniProt Q96RG2). In words: Inhibition of human recombinant PASK at 500 nM in presence of ATP by radiometric assay relative to control.
In experiment [5] the target is Dual specificity mitogen-activated protein kinase kinase 2 (Homo sapiens) (UniProt P36507). In words: Inhibition of human recombinant MAP2K2 at 500 nM related to control ULK1.
The target of experiment [6] is Mitogen-activated protein kinase 9 (Homo sapiens) (UniProt P45984). Kind of experiment: Inhibition of human recombinant JNK2 at 500 nM in presence of ATP by radiometric assay relative to control.
The target in experiment [7] is T2, Ephrin type-A receptor 3 (Homo sapiens) (UniProt P29320).
T2 sequence (whole entry): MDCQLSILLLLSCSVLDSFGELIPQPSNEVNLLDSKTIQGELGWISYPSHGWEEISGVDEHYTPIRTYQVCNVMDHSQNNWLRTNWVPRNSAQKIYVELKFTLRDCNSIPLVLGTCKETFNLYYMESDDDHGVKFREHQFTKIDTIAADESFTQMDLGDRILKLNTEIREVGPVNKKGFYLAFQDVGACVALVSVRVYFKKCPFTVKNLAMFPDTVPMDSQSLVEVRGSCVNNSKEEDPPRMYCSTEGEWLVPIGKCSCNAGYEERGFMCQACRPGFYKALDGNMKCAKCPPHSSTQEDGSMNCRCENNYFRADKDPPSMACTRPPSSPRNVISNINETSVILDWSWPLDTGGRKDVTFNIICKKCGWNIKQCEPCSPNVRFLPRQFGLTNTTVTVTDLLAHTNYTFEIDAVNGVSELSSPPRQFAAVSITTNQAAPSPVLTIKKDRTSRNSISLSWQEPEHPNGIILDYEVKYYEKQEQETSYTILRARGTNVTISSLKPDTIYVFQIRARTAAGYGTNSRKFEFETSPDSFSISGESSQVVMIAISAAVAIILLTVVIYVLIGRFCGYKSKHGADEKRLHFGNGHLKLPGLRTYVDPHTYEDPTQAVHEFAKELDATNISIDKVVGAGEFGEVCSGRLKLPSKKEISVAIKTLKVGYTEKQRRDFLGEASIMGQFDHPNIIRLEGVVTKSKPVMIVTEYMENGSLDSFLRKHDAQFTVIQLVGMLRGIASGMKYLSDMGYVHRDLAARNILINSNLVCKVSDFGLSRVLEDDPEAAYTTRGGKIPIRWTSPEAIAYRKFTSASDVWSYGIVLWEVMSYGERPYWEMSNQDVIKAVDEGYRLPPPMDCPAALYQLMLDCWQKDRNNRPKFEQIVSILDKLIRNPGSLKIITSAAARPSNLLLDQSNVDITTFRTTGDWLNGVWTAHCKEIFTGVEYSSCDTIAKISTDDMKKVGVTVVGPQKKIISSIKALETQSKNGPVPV
Kind of experiment: Inhibition of human recombinant EphA3 at 500 nM related to control ULK1.

Experiment [8] deals with Transient receptor potential cation channel subfamily M member 7 (Homo sapiens) (UniProt Q96QT4). In words: Inhibition of human recombinant ChaK1 at 500 nM related to control ULK1.
The target of experiment [9] is Myosin light chain kinase 2, skeletal/cardiac muscle (Homo sapiens) (UniProt Q9H1R3). Kind of experiment: Inhibition of human recombinant skMLCK at 500 nM in presence of ATP by radiometric assay relative to control.
The target in experiment [10] is Angiopoietin-1 receptor (Homo sapiens) (UniProt Q02763). In words: Inhibition of human recombinant Tie2 at 15 nM in presence of ATP by radiometric assay relative to control.
The target in experiment [11] is Interleukin-1 receptor-associated kinase 1 (Homo sapiens) (UniProt P51617). In words: Inhibition of human recombinant IRAK1 at 15 nM related to control ULK1.
Experiment [12] deals with Fibroblast growth factor receptor 3 (Homo sapiens) (UniProt P22607). In words: Inhibition of human recombinant FGFR3 at 15 nM in presence of ATP by radiometric assay relative to control.
Experiment [13] deals with Glycogen synthase kinase-3 alpha (Homo sapiens) (UniProt P49840). In words: Inhibition of human recombinant GSK3A at 15 nM in presence of ATP by radiometric assay relative to control.
In experiment [14] the target is Serine-protein kinase ATM (Homo sapiens) (UniProt Q13315). Kind of experiment: Inhibition of human recombinant ATM at 15 nM in presence of ATP by radiometric assay relative to control. Summed up: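 Panel of 327 recombinant human kinases, each assayed in vitro by radiometric activity assay in duplicate at a single inhibitor concentration per compound, chosen with reference to its ULK1 inhibition. Activity remaining was expressed as percent of vehicle control, and percent inhibition was calculated as 100 minus percent activity remaining.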
Chain of Serine-protein kinase ATM (Homo sapiens) (Q13315 whole entry): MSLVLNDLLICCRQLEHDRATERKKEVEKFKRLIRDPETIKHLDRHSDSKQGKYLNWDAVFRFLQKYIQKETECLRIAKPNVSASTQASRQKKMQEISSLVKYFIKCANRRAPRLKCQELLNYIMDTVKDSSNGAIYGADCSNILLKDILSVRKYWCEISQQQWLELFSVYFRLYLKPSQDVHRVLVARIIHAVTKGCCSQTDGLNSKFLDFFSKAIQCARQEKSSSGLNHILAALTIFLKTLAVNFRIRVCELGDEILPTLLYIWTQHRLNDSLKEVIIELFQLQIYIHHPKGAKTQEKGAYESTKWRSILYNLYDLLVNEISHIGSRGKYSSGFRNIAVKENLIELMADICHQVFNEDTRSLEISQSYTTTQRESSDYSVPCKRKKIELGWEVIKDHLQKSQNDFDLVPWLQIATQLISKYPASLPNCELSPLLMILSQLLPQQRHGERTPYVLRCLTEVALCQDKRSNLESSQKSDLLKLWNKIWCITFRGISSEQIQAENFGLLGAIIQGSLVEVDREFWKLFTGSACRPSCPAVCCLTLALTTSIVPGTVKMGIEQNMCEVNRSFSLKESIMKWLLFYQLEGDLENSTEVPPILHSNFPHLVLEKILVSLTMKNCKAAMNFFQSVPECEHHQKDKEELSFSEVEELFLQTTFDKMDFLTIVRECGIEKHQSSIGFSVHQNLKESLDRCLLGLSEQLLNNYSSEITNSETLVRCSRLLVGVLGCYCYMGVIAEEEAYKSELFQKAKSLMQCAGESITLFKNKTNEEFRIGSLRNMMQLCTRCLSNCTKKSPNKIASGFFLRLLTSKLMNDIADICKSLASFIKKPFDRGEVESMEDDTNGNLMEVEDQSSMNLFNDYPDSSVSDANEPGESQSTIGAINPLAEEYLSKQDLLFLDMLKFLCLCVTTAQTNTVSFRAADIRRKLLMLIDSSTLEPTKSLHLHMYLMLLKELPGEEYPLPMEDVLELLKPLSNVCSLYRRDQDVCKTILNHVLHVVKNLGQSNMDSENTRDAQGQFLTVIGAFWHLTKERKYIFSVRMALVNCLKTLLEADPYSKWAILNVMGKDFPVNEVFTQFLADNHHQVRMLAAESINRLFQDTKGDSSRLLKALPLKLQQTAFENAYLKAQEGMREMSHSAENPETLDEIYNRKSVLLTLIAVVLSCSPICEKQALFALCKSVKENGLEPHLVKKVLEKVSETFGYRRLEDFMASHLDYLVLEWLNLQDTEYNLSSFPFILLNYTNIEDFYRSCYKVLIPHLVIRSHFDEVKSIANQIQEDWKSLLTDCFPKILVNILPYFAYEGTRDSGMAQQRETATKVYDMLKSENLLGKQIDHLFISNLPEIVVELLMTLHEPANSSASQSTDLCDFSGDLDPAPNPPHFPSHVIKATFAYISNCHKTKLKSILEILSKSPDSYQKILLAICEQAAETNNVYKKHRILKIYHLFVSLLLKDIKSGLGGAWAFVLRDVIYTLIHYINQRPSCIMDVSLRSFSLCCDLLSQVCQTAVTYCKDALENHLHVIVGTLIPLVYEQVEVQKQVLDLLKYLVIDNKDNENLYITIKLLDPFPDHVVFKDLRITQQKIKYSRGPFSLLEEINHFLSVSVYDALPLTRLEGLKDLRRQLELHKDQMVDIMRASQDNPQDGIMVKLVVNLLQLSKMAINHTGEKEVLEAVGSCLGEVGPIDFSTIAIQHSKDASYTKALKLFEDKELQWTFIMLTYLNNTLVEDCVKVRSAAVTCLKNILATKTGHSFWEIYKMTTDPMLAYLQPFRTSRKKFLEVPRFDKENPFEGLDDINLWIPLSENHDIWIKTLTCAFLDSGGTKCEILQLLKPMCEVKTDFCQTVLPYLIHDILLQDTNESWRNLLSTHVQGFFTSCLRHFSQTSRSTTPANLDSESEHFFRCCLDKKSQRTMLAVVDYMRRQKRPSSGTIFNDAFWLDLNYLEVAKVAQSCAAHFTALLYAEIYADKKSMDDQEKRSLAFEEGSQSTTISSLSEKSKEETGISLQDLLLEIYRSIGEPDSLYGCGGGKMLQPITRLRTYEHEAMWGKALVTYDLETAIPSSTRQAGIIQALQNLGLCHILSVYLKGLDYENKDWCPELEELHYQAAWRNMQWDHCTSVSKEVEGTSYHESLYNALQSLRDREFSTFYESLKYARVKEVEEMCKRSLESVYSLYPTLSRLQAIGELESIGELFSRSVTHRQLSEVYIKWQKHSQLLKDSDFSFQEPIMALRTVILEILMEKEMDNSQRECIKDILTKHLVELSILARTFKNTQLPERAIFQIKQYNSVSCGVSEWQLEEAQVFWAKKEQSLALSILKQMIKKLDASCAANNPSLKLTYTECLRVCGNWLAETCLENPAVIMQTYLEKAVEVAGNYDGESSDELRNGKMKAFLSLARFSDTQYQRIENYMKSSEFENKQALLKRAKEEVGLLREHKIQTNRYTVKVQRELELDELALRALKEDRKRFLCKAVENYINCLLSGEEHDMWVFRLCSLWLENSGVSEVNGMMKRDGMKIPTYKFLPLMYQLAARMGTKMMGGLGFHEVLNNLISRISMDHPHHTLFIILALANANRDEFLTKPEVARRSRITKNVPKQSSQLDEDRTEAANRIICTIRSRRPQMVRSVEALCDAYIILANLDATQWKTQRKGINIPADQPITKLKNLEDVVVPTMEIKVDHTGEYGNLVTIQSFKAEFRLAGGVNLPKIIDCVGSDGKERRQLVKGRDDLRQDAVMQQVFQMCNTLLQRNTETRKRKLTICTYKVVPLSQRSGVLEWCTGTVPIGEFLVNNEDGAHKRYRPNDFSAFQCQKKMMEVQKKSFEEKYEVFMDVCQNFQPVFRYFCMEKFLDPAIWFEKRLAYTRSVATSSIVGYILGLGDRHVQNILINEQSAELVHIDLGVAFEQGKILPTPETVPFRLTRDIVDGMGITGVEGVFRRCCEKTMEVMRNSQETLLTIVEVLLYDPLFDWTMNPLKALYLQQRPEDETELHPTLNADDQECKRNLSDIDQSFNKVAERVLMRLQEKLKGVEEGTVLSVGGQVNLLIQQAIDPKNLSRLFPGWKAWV

Chain of Angiopoietin-1 receptor (Homo sapiens) (Q02763 whole entry): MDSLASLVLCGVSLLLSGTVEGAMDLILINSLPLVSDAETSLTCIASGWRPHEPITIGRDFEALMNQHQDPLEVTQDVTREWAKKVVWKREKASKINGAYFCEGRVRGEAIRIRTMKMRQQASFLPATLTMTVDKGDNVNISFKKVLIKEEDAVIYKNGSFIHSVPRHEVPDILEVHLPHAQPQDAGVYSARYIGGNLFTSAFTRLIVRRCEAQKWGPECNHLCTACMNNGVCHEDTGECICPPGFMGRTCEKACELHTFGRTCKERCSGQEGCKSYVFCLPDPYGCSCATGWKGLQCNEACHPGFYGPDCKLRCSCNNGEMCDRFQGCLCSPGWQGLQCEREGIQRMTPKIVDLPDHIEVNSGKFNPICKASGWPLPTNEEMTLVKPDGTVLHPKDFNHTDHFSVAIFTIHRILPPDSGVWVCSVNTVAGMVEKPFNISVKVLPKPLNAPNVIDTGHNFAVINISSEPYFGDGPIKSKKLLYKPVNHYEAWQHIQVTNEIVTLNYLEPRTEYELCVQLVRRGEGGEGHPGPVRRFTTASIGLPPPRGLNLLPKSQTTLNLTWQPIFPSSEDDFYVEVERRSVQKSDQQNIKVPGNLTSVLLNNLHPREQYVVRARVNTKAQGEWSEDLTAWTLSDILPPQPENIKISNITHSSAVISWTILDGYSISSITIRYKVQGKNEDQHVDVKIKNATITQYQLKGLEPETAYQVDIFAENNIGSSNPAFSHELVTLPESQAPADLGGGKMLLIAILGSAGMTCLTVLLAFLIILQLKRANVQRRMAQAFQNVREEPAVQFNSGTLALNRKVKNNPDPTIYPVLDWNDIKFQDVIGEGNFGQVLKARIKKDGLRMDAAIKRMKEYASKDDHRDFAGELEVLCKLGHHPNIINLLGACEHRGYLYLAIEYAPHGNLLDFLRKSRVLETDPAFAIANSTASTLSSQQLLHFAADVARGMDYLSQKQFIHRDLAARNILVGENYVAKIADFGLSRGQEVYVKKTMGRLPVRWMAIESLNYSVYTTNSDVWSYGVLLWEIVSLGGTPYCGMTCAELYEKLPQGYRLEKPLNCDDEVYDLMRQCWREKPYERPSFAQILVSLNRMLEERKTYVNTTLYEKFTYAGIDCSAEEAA
Chain of Fibroblast growth factor receptor 3 (Homo sapiens) (P22607 23-806 limits assumed): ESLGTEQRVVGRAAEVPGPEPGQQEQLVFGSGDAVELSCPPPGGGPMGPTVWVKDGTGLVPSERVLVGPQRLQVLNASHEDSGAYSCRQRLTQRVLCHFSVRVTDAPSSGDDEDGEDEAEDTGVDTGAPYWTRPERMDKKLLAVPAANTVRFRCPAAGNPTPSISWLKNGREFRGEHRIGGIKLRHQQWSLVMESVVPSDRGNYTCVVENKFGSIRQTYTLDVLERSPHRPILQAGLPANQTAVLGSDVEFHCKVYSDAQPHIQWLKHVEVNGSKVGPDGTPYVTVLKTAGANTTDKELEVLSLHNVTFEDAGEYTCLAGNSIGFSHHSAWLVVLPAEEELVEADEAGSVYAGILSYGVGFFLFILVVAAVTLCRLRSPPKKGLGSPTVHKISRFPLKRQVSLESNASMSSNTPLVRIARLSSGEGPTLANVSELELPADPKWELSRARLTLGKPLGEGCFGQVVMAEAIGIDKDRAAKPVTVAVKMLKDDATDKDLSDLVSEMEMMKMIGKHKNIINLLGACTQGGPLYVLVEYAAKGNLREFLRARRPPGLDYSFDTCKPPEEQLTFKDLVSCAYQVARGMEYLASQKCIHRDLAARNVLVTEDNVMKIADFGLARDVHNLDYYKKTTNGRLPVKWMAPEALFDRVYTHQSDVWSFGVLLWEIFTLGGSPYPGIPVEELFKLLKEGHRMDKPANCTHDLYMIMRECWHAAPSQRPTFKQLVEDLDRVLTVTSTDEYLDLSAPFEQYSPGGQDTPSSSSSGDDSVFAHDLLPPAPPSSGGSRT

With `O=C(N[C@@H](C1CC1)C(F)(F)F)c1cc(-c2cnn3cc(-c4ccc(F)cc4)cnc23)cs1`, the inhibition in [1] and in experiment [3] was 0% each time. In addition, the fold change (FC) in [2] came to 0.

For `CNC(=O)c1ccccc1Oc1nc(Nc2cc(OC)c(OC)c(OC)c2)ncc1Br`, the figures for the inhibition in experiment [4], in experiment [6] and in [9] were 10%, 0% and 0%, respectively. Besides, the values for the fold change (FC) in experiment [5], in experiment [7] and in experiment [8] were 0, 0.15 and 0, respectively.

Regarding `CC(C)[C@H](NC(=O)c1cc(-c2cnn3cc(-c4ccc(OCCN5CCCCC5)cc4)cnc23)cs1)C(F)(F)F`, the inhibition – broadly, the share of the control response that was lost under treatment – came to 0% in [10], 0% in experiment [12], 0% in [13] and 6% in experiment [14]. In [11], the fold change (FC) is 0.41.
